Measured values reported in ChEMBL document CHEMBL3112390, “Discovery and SAR of 5-aminooctahydrocyclopentapyrrole-3a-carboxamides as potent CCR2 antagonists” (Bioorg Med Chem Lett, 2014).

Columns and labels:
[1] = AUC in rat at 10 mg/kg, po; type: ADME, organism-based; parameters: dose 10 mg/kg, route oral; conditions: plasma
Procedure, shortened: (§1)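 Rat pharmacokinetics after a single oral dose of 10 mpk given in 0.5% methocel. Maximum plasma concentration and plasma exposure (AUC) were taken from the plasma concentration–time profile.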

[2] = Cmax in rat at 10 mg/kg, po; type: ADME, organism-based; parameters: dose 10 mg/kg, route oral; conditions: in vivo; procedure, shortened: as §1
[3] = molecular target: Voltage-gated inwardly rectifying potassium channel KCNH2 (Homo sapiens, UniProt Q12809); experiment: Binding affinity to human ERG
[4] = molecular target: C-C chemokine receptor type 2 (Homo sapiens, UniProt P41597); experiment: Binding affinity to CCR2 receptor (unknown origin)
hERG (KCNH2) = hERG (KCNH2) (Homo sapiens, UniProt Q12809); experiment: Inhibition of human ERG at 3 uM by patchxpress assay
Chain of hERG (KCNH2) (Q12809 whole entry): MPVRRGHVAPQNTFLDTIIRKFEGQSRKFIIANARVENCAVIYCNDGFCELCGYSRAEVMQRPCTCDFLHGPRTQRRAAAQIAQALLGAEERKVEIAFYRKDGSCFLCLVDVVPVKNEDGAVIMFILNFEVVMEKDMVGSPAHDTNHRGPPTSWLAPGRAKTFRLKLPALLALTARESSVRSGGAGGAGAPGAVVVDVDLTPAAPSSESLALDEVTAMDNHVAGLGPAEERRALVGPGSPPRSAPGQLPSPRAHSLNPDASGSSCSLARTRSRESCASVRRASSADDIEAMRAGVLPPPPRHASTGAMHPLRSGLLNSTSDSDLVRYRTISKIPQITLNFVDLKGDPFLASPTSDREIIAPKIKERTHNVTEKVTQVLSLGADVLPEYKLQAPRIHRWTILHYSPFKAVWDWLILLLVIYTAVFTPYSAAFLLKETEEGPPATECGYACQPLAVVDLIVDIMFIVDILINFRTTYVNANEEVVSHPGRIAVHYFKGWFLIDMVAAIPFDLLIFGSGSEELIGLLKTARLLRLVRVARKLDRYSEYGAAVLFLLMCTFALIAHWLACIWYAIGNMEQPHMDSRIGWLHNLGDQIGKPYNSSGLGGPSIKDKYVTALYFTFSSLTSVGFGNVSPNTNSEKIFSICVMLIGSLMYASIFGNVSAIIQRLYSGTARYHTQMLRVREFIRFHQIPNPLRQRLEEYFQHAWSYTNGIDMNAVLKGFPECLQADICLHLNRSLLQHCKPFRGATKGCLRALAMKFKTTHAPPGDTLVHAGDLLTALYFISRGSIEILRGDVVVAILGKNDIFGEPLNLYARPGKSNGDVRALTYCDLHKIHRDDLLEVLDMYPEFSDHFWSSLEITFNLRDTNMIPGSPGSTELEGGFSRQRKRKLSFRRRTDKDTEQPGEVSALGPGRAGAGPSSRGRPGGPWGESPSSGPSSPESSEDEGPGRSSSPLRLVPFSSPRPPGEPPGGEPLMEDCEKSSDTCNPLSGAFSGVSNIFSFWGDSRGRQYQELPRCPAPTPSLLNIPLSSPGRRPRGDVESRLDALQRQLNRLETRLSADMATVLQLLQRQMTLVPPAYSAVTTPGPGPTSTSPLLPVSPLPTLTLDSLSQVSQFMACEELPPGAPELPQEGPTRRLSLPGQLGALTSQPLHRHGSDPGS

Chain of C-C chemokine receptor type 2 (P41597 whole entry): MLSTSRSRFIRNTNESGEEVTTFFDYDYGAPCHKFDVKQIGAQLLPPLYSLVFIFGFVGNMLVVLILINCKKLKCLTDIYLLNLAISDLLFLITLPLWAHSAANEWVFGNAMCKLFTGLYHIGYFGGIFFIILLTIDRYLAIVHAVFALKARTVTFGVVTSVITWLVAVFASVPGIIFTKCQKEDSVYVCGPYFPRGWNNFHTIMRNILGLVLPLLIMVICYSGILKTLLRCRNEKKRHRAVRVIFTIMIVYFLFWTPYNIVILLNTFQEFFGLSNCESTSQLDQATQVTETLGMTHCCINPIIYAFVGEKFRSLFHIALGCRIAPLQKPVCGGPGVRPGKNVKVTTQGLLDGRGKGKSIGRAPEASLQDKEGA
Chain of Voltage-gated inwardly rectifying potassium channel KCNH2 (Q12809 whole entry): as the sequence (Q12809 whole entry) above

Compound	AUC [1] [ng·h/mL]	Cmax [2] [ng/mL]	IC50 [3] [µM]	IC50 [4] [µM]	inhibition at 3 µM (hERG (KCNH2)) [%]
COC1COCCC1N[C@@H]1C[C@H]2CN(C(N)=O)C[C@@]2(C(=O)N2CCc3ncc(C(F)(F)F)cc3C2)C1 (mixture of isomers)	74	70.6	> 50	0.064	–
CNC(=O)N1C[C@@H]2C[C@@H](NC3CCOCC3OC)C[C@]2(C(=O)N2CCc3ncc(C(F)(F)F)cc3C2)C1 (mixture of isomers)	–	–	> 50	0.077	–
COC1COCCC1N[C@@H]1C[C@H]2CN(C(=O)NC(C)C)C[C@@]2(C(=O)N2CCc3ncc(C(F)(F)F)cc3C2)C1 (mixture of isomers)	–	–	> 50	0.41	–
COC1COCCC1N[C@@H]1C[C@H]2CN(C(=O)NCc3ccccc3)C[C@@]2(C(=O)N2CCc3ncc(C(F)(F)F)cc3C2)C1 (mixture of isomers)	–	–	> 50	0.057	–
COC1COCCC1N[C@@H]1C[C@H]2CN(/C(N)=N\C#N)C[C@@]2(C(=O)N2CCc3ncc(C(F)(F)F)cc3C2)C1 (mixture of isomers)	–	–	> 50	0.037	–
COC(=O)N1C[C@@H]2C[C@@H](NC3CCOCC3OC)C[C@]2(C(=O)N2CCc3ncc(C(F)(F)F)cc3C2)C1 (mixture of isomers)	–	–	> 50	0.41	–
COC1COCCC1N[C@@H]1C[C@H]2CN(C(=O)Oc3ccccc3)C[C@@]2(C(=O)N2CCc3ncc(C(F)(F)F)cc3C2)C1 (mixture of isomers)	–	–	> 50	0.56	–
COC1COCCC1N[C@@H]1C[C@H]2CN(C(=O)OCc3ccccc3)C[C@@]2(C(=O)N2CCc3ncc(C(F)(F)F)cc3C2)C1 (mixture of isomers)	–	–	> 50	0.118	–
COC1COCCC1N[C@@H]1C[C@H]2CN(C(=O)OCC(C)(C)C)C[C@@]2(C(=O)N2CCc3ncc(C(F)(F)F)cc3C2)C1 (mixture of isomers)	–	–	> 50	0.059	–
COC1COCCC1N[C@@H]1C[C@H]2CN(C(=O)OCC(C)C)C[C@@]2(C(=O)N2CCc3ncc(C(F)(F)F)cc3C2)C1 (mixture of isomers)	–	–	> 50	0.035	–
COCCOC(=O)N1C[C@@H]2C[C@@H](NC3CCOCC3OC)C[C@]2(C(=O)N2CCc3ncc(C(F)(F)F)cc3C2)C1 (mixture of isomers)	–	–	> 50	0.082	–
COC1COCCC1N[C@@H]1C[C@H]2CN(C(=O)OCC3CCOCC3)C[C@@]2(C(=O)N2CCc3ncc(C(F)(F)F)cc3C2)C1 (mixture of isomers)	–	–	–	0.032	–
COC1COCCC1N[C@@H]1C[C@H]2CN(C(=O)OCCC3CCOCC3)C[C@@]2(C(=O)N2CCc3ncc(C(F)(F)F)cc3C2)C1 (mixture of isomers)	427	145	> 50	0.031	7.3
COC1COCCC1N[C@@H]1C[C@H]2CN(C(=O)OCCNC(C)=O)C[C@@]2(C(=O)N2CCc3ncc(C(F)(F)F)cc3C2)C1 (mixture of isomers)	–	–	> 50	0.045	–
COC1COCCC1N[C@@H]1C[C@H]2CN(C(=O)OCCN3CCCC3)C[C@@]2(C(=O)N2CCc3ncc(C(F)(F)F)cc3C2)C1 (mixture of isomers)	–	–	> 50	0.033	–
COC1COCCC1N[C@@H]1C[C@H]2CN(C(=O)OCCN3CCOCC3)C[C@@]2(C(=O)N2CCc3ncc(C(F)(F)F)cc3C2)C1 (mixture of isomers)	–	–	> 50	0.041	–
COC1COCCC1N[C@@H]1C[C@H]2CNC[C@@]2(C(=O)N2CCc3ncc(C(F)(F)F)cc3C2)C1 (mixture of isomers)	–	–	> 50	–	–
COC1COCCC1N[C@@H]1C[C@H]2CN(C)C[C@@]2(C(=O)N2CCc3ncc(C(F)(F)F)cc3C2)C1 (mixture of isomers)	–	–	> 50	–	–
CCN1C[C@@H]2C[C@@H](NC3CCOCC3OC)C[C@]2(C(=O)N2CCc3ncc(C(F)(F)F)cc3C2)C1 (mixture of isomers)	–	–	42.6	0.629	–
COC1COCCC1N[C@@H]1C[C@H]2CN(C(C)C)C[C@@]2(C(=O)N2CCc3ncc(C(F)(F)F)cc3C2)C1 (mixture of isomers)	–	–	> 50	1.21	–
COC1COCCC1N[C@@H]1C[C@H]2CN(C3CC3)C[C@@]2(C(=O)N2CCc3ncc(C(F)(F)F)cc3C2)C1 (mixture of isomers)	–	–	–	0.18	–
COC1COCCC1N[C@@H]1C[C@H]2CN(C3COC3)C[C@@]2(C(=O)N2CCc3ncc(C(F)(F)F)cc3C2)C1 (mixture of isomers)	–	–	> 50	0.126	–
COC1COCCC1N[C@@H]1C[C@H]2CN(c3ccccc3)C[C@@]2(C(=O)N2CCc3ncc(C(F)(F)F)cc3C2)C1 (mixture of isomers)	–	–	22.9	0.062	–
COC1COCCC1N[C@@H]1C[C@H]2CN(c3nccs3)C[C@@]2(C(=O)N2CCc3ncc(C(F)(F)F)cc3C2)C1 (mixture of isomers)	–	–	> 50	0.152	–
COC1COCCC1N[C@@H]1C[C@H]2CN(C(C)=O)C[C@@]2(C(=O)N2CCc3ncc(C(F)(F)F)cc3C2)C1 (mixture of isomers)	–	–	> 50	0.395	–
COC1COCCC1N[C@@H]1C[C@H]2CN(C(=O)/C=C/c3ccccc3)C[C@@]2(C(=O)N2CCc3ncc(C(F)(F)F)cc3C2)C1 (mixture of isomers)	–	–	24.1	–	–
COC1COCCC1N[C@@H]1C[C@H]2CN(C(=O)/C=C/C(C)(C)C)C[C@@]2(C(=O)N2CCc3ncc(C(F)(F)F)cc3C2)C1 (mixture of isomers)	–	–	> 50	0.068	–
COC1COCCC1N[C@@H]1C[C@H]2CN(C(=O)C#CC3CC3)C[C@@]2(C(=O)N2CCc3ncc(C(F)(F)F)cc3C2)C1 (mixture of isomers)	–	–	49.6	0.087	–
